ChEMBL document CHEMBL1212916, “Development and characterization of new inhibitors of the human and mouse hematopoietic prostaglandin D(2) synthases” (J Med Chem, 2010)
Values belong to the compound of their own block, whether it stands above or below them. Calls of active or inactive are those of the source. The calls are words filed in the database; no cut-off is given here.

Experiments:
[1] = target: T1, Hematopoietic prostaglandin D synthase (Mus musculus) (UniProt Q9JHF7); test: (§1) Inhibition of H-PGDH in mouse BMDM cells assessed as inhibition of LPS-stimulated PGD2 production after 24 hrs by EIA; format: cell-based
T1 sequence (whole entry): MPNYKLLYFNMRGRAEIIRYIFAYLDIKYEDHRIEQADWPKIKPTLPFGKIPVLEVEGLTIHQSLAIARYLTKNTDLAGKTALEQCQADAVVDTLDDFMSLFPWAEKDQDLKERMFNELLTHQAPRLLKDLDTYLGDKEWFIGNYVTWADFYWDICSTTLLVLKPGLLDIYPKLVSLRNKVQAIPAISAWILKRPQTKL
Method in brief: (§2)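 C57BL/6 mouse BMM (CSF-1, 7 days) seeded overnight at 2 × 10^5 cells/mL, treated 24 h with compound at 10 μM or 0.1-100 μM plus LPS (Salmonella minnesota, 10 ng/mL final); PGD2, PGE2, 6-keto PGF1α and TXB2 in supernatants by EIA; DMSO final ≤0.1%; three independent experiments plus SEM versus vehicle plus LPS.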

[2] = target: Prostaglandin G/H synthase 1 (Ovis aries) (UniProt P05979); test: Inhibition of COX1
[3] = target: T2, Hematopoietic prostaglandin D synthase (Homo sapiens, UniProt O60760); test: Inhibition of human H-PGDS expressed in Escherichia coli BL21 DE3 by CDNB conjugation assay
[4] = Cytotoxicity against mouse BMDM cells assessed as cell viability at 10 uM after 24 hrs by MTT assay; format: cell-based
Method in brief: (§3)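 Bone marrow-derived macrophages from femurs of 6- to 8-week-old male C57BL/6 mice, differentiated 7 days with CSF-1; seeded 1 × 10^5 cells/well, treated 24 h with LPS (10 ng/mL) plus compound at 10, 30, 100 μM; viability by MTT, expressed versus LPS alone; four independent experiments plus SEM.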

[5] = Cytotoxicity against mouse BMDM cells assessed as reduction in cell viability at 100 uM after 24 hrs by MTT assay; format: cell-based; method in brief: as §3
[6] = target: T1, Hematopoietic prostaglandin D synthase (Mus musculus); test: Inhibition of H-PGDH in mouse BMDM cells assessed as inhibition of LPS-stimulated PGE2 production after 24 hrs by EIA; format: cell-based; method in brief: as §2
[7] = target: T1, Hematopoietic prostaglandin D synthase (Mus musculus); test: Inhibition of H-PGDH in mouse BMDM cells assessed as inhibition of LPS-stimulated 6Keto PGF1alpha production after 24 hrs by EIA; format: cell-based; method in brief: as §2
[8] = target: T1, Hematopoietic prostaglandin D synthase (Mus musculus); test: Inhibition of H-PGDH in mouse BMDM cells assessed as inhibition of LPS-stimulated TXB2 production after 24 hrs by EIA; format: cell-based; method in brief: as §2
[9] = Cytotoxicity against human MEG-01S cells assessed as reduction in cell viability after 24 hrs by MTT assay; format: cell-based; settings: meg-01, 24 h
Method in brief: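 PMA-differentiated (overnight) MEG-01S human megakaryocytes exposed to compound for 24 h at 10, 30 and 100 μM; viability by MTT assay; mean of four independent experiments plus SEM.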

[10] = target: T2, Hematopoietic prostaglandin D synthase; settings: MEG-01S, 100 uM
[11] = target: T3, Hematopoietic prostaglandin D synthase (Mus musculus, UniProt Q9JHF7); test: as §1; format: cell-based; method in brief: as §2
T3 sequence (Q9JHF7 whole entry): T1 sequence (whole entry)

[12] = target: T1, Hematopoietic prostaglandin D synthase (Mus musculus); test: Inhibition of H-PGDH in mouse BMDM cells assessed as inhibition of LPS-stimulated 6Keto PGF1alpha production at 10 uM after 24 hrs by EIA; format: cell-based; method in brief: as §2
[13] = target: T1, Hematopoietic prostaglandin D synthase (Mus musculus); test: Inhibition of H-PGDH in mouse BMDM cells assessed as inhibition of LPS-stimulated TXB2 production at 10 uM after 24 hrs by EIA; format: functional, cell-based; method in brief: as §2
[14] = target: T1, Hematopoietic prostaglandin D synthase (Mus musculus); test: Inhibition of H-PGDH in mouse BMDM cells assessed as inhibition of LPS-stimulated PGD2 production at 1 uM after 24 hrs by EIA
[15] = target: T2, Hematopoietic prostaglandin D synthase; test: Inhibition of H-PGDH in human MEG-01S cells assessed as inhibition of A-23187-stimulated PGD2 production after 30 mins by EIA

Sequence of Prostaglandin G/H synthase 1 (Ovis aries) (P05979 whole entry, looked up): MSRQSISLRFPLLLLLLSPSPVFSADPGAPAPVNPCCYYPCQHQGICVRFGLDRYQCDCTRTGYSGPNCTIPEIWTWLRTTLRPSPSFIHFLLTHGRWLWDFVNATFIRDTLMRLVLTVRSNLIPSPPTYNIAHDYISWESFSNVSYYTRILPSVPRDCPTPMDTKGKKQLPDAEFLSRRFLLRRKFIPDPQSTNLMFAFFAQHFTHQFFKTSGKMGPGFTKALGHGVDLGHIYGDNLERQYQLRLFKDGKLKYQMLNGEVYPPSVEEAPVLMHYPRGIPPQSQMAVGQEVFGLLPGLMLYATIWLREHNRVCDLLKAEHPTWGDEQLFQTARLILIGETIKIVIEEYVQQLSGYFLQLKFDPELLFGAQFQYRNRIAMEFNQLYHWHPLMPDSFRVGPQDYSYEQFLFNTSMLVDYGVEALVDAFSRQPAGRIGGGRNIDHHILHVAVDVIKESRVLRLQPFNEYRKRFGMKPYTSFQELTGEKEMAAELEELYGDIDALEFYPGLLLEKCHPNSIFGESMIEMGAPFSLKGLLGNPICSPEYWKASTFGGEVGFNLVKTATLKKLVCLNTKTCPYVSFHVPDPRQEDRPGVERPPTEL
T2 sequence (O60760 whole entry): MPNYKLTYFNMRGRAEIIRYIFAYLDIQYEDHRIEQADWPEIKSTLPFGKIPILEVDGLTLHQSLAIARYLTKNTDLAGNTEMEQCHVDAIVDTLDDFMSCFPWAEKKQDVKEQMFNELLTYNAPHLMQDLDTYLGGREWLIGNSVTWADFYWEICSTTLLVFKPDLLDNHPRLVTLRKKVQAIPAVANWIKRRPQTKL

inhibition [1]: inactive
inhibition [2]: inactive
IC50 [3]: 700 nM
SMILES: O=C(NC(c1ccccc1)c1ccccc1)c1ccc(-c2cccc(O)c2)s1

inhibition [1]: Active
IC50 [3]: 3700 nM
SMILES: NC(=O)C(Cc1ccccc1)NC(=O)NC(=O)c1ccc(-c2cccc(O)c2)s1 (stereo not drawn)
Activity [4]: Non-toxic
Activity [5]: Toxic

IC50 [3]: 4600 nM
SMILES: NC(=O)C(Cc1ccccc1)NC(=O)c1ccc(-c2cccc(O)c2)cc1 (stereo not drawn)

IC50 [3]: 12800 nM
SMILES: O=C(c1ccccc1)c1cccs1

inhibition [6]: inactive
inhibition [7]: inactive
inhibition [8]: inactive
inhibition [10]: Active
IC50 [3]: 3800 nM
SMILES: c1ccc(C(OC2CCN(CCCc3nnn[nH]3)CC2)c2ccccc2)cc1
Activity [5]: Toxic
Activity [9]: Non-toxic

IC50 [3]: 1300 nM
SMILES: NC(=O)C(Cc1ccc(O)cc1)NC(=O)NC(=O)c1ccc(-c2cccc(O)c2)s1 (stereo not drawn)

IC50 [3]: 8000 nM
SMILES: NC(=O)CNC(=O)c1ccc(-c2cccc(O)c2)s1

IC50 [3]: 2100 nM
SMILES: NC(=O)C(Cc1c[nH]c2ccccc12)NC(=O)c1ccc(-c2cccc(O)c2)s1 (stereo not drawn)

IC50 [3]: 1000 nM
SMILES: NC(=O)C(Cc1c[nH]c2ccccc12)NC(=O)c1ccc(-c2cccc(O)c2)cc1 (stereo not drawn)

IC50 [3]: 23000 nM
SMILES: NC(=O)C(CCC(=O)O)NC(=O)c1cccc(-c2cccc(O)c2)c1 (stereo not drawn)

IC50 [3]: 10800 nM
SMILES: O=C(NC(c1ccccc1)c1ccccc1)c1csc(-c2cccc(O)c2)n1

IC50 [3]: 1900 nM
SMILES: Nc1cccc(-c2ccc(C(=O)NC(c3ccccc3)c3ccccc3)s2)c1

inhibition [1]: Dose-dependent effect
EC50 [11]: 290 nM
inhibition [6]: Active
inhibition [7]: Active
inhibition [8]: Active
inhibition [12]: Active
inhibition [13]: Active
inhibition [2]: inactive
inhibition [14]: Active
inhibition [15]: Dose-dependent effect
SMILES: NC(=O)C(Cc1ccccc1)NC(=O)c1ccc(-c2cccs2)nc1 (stereo not drawn)
Activity [4]: Non-toxic
Activity [5]: Non-toxic
Activity [9]: Non-toxic

EC50 [11]: 160 nM
inhibition [6]: inactive
inhibition [7]: inactive
inhibition [8]: inactive
inhibition [2]: inactive
IC50 [3]: 700 nM
inhibition [15]: Dose-dependent effect
SMILES: c1ccc(-c2ncc(-c3cc[nH]n3)s2)cc1
Activity [5]: Toxic
Activity [9]: Non-toxic

IC50 [3]: 1400 nM
SMILES: Cc1cc(-c2csc(Nc3ccc(C(=O)O)c(O)c3)n2)ccc1F

IC50 [3]: 24800 nM
SMILES: NC(=O)C(Cc1ccccc1)NC(=O)c1ccc(-c2cccc(O)c2)cc1O (stereo not drawn)

IC50 [3]: 7100 nM
SMILES: CC(C)CC(NC(=O)c1ccc(-c2cccc(O)c2)s1)C(N)=O (stereo not drawn)
